# In ChEMBL document CHEMBL1132489, “Structure-activity relationship studies of novel heteroretinoids: induction of apoptosis in the HL-60 cell line by a novel isoxazole-containing heteroretinoid” (J Med Chem, 1999):
# The source made the active and inactive calls. The rule behind the calls is not given here.
# Molecular target: T1, Retinoic acid receptor gamma (Homo sapiens, UniProt P13631)
# T1 sequence (P13631 whole entry): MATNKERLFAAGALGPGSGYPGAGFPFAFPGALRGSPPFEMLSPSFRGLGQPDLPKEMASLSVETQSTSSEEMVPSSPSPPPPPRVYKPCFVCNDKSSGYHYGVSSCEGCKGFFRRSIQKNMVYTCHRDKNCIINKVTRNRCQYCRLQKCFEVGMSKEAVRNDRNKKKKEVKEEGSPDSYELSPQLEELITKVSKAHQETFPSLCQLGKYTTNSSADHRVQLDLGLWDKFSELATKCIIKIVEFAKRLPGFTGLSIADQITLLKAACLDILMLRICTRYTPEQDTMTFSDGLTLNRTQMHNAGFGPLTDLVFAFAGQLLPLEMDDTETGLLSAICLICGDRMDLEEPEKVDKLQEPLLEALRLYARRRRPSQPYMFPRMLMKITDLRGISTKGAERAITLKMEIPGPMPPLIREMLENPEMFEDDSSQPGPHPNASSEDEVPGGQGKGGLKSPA
# Experiment: Transcriptional activation of Retinoic acid receptor RAR gamma
# Type: functional
# Details: not given
row,SMILES,EC50
1,Cc1cc2c(cc1-c1cc(C(=O)O)no1)C(C)(C)CCC2(C)C,> 1 µM
2,C/C(=C\c1cc(C(=O)O)no1)c1ccc2c(c1)C(C)(C)CCC2(C)C,> 1 µM
3,CC1(C)CCC(C)(C)c2cc(-c3cc(C(=O)O)no3)ccc21,> 1 µM
4,C/C(=C/c1cc(C(=O)O)no1)c1ccc2c(c1)C(C)(C)CCC2(C)C,> 1 µM

# Test system: HL-60
# Experiment: Cytostatic activity against HL-60 cells
# Type: functional, cell-based
# Details: Homo sapiens
# Outline: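 HL-60 cells in RPMI 1640 with 10% FCS, penicillin, streptomycin and 2 mM L-glutamine, 37 °C, 5% CO2. 2 × 10^5 cells per well in 1 mL medium, exposed to a range of drug concentrations for 48 h. Viable cells counted on a hemocytometer after trypan blue staining (uptake = nonviable); result given as percent of control proliferation.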
row,SMILES,IC50
1,Cc1cc2c(cc1-c1cc(C(=O)O)no1)C(C)(C)CCC2(C)C,72 µM
2,C/C(=C\c1cc(C(=O)O)no1)c1ccc2c(c1)C(C)(C)CCC2(C)C,74 µM
3,CC1(C)CCC(C)(C)c2cc(-c3cc(C(=O)O)no3)ccc21,75 µM

# Molecular target: T2, Retinoic acid receptor RXR-alpha (Homo sapiens, UniProt P19793)
# T2 sequence (P19793 whole entry): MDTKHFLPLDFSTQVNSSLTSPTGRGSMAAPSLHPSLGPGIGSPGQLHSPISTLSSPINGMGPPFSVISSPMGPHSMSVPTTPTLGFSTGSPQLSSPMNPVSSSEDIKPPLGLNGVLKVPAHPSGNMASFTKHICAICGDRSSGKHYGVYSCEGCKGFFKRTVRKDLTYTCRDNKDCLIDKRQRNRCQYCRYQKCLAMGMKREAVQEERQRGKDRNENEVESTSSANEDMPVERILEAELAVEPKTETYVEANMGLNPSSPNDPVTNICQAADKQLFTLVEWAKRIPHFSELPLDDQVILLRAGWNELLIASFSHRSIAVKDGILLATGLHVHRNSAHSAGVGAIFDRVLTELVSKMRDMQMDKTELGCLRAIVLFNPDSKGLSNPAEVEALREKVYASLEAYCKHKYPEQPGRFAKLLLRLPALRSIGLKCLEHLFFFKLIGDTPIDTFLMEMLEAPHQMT
# Experiment: In vitro binding affinity for Retinoid X receptor RXR alpha
# Details: not given
row,SMILES,Kd
1,Cc1cc2c(cc1-c1cc(C(=O)O)no1)C(C)(C)CCC2(C)C,5.5 µM
2,C/C(=C\c1cc(C(=O)O)no1)c1ccc2c(c1)C(C)(C)CCC2(C)C,2.1 µM
3,CC1(C)CCC(C)(C)c2cc(-c3cc(C(=O)O)no3)ccc21,5.1 µM
4,C/C(=C/c1cc(C(=O)O)no1)c1ccc2c(c1)C(C)(C)CCC2(C)C,4.2 µM

# Test system: HL-60
# Experiment: (§1) Granulocytic marker CD11b expression in HL-60 cell differentiation assay
# Type: functional, Homo sapiens
# Details: not given
# Outline: (§2)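 HL-60 cells (2 × 10^5) exposed to 50 µM of each retinoid for 6 days. Surface antigens measured by two-colour direct immunofluorescence and flow cytometry: FITC anti-human CD14 paired with PE anti-CD11c, or FITC anti-CD15 paired with PE anti-CD11b. Nonbinding murine IgG1/IgG2 isotype antibodies served as controls. Morphology was checked on May Grünwald-Giemsa cytospins.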
row,SMILES,Expression
1,Cc1cc2c(cc1-c1cc(C(=O)O)no1)C(C)(C)CCC2(C)C,0%
2,C/C(=C\c1cc(C(=O)O)no1)c1ccc2c(c1)C(C)(C)CCC2(C)C,12.2%
3,CC1(C)CCC(C)(C)c2cc(-c3cc(C(=O)O)no3)ccc21,0%

# Molecular target: T3, Retinoic acid receptor RXR-gamma (Homo sapiens, UniProt P48443)
# T3 sequence (P48443 whole entry): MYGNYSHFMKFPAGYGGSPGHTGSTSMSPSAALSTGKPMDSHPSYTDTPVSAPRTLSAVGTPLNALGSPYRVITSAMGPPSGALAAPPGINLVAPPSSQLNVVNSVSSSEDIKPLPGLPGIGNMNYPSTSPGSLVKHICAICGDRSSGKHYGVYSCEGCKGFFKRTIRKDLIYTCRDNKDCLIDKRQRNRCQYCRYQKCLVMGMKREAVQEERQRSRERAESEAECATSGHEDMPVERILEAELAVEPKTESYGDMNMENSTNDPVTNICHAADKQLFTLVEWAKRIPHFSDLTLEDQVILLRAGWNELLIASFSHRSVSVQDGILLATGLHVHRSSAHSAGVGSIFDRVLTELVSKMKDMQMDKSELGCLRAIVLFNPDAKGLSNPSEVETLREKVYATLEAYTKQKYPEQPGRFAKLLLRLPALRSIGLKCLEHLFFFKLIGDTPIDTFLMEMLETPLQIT
# Experiment: Transcriptional activation of Retinoid X receptor RXR gamma
# Type: functional
# Details: not given
row,SMILES,EC50
1,C/C(=C\c1cc(C(=O)O)no1)c1ccc2c(c1)C(C)(C)CCC2(C)C,> 1 µM

# Molecular target: T3, Retinoic acid receptor RXR-gamma
# Experiment: In vitro binding affinity for Retinoid X receptor RXR gamma
# Details: not given
row,SMILES,Kd
1,Cc1cc2c(cc1-c1cc(C(=O)O)no1)C(C)(C)CCC2(C)C,8.1 µM
2,C/C(=C\c1cc(C(=O)O)no1)c1ccc2c(c1)C(C)(C)CCC2(C)C,1.4 µM
3,CC1(C)CCC(C)(C)c2cc(-c3cc(C(=O)O)no3)ccc21,> 100 µM
4,C/C(=C/c1cc(C(=O)O)no1)c1ccc2c(c1)C(C)(C)CCC2(C)C,> 10 µM

# Test system: HL-60
# Experiment: Monocytic marker CD14 expression in HL-60 cell differentiation assay
# Type: functional, Homo sapiens
# Details: not given
# Outline: as §2
row,SMILES,Expression
1,Cc1cc2c(cc1-c1cc(C(=O)O)no1)C(C)(C)CCC2(C)C,47.23%
2,C/C(=C\c1cc(C(=O)O)no1)c1ccc2c(c1)C(C)(C)CCC2(C)C,82.6%
3,CC1(C)CCC(C)(C)c2cc(-c3cc(C(=O)O)no3)ccc21,15.8%

# Molecular target: T1, Retinoic acid receptor gamma
# Experiment: In vitro binding affinity for Retinoic acid receptor RAR gamma
# Details: not given
row,SMILES,Kd
1,Cc1cc2c(cc1-c1cc(C(=O)O)no1)C(C)(C)CCC2(C)C,> 3 µM
2,C/C(=C\c1cc(C(=O)O)no1)c1ccc2c(c1)C(C)(C)CCC2(C)C,2 µM
3,CC1(C)CCC(C)(C)c2cc(-c3cc(C(=O)O)no3)ccc21,8.8 µM
4,C/C(=C/c1cc(C(=O)O)no1)c1ccc2c(c1)C(C)(C)CCC2(C)C,7 µM

# Test system: HL-60
# Experiment: as §1
# Type: functional, Homo sapiens
# Details: not given
# Outline: as §2
row,SMILES,Expression
1,Cc1cc2c(cc1-c1cc(C(=O)O)no1)C(C)(C)CCC2(C)C,0%
2,C/C(=C\c1cc(C(=O)O)no1)c1ccc2c(c1)C(C)(C)CCC2(C)C,13%
3,CC1(C)CCC(C)(C)c2cc(-c3cc(C(=O)O)no3)ccc21,0%

# Molecular target: T2, Retinoic acid receptor RXR-alpha
# Experiment: Transcriptional activation of Retinoid X receptor RXR alpha
# Type: functional
# Details: not given
row,SMILES,EC50
1,C/C(=C\c1cc(C(=O)O)no1)c1ccc2c(c1)C(C)(C)CCC2(C)C,> 1 µM

# Molecular target: T4, Retinoic acid receptor beta (Homo sapiens, UniProt P10826)
# T4 sequence (P10826 whole entry): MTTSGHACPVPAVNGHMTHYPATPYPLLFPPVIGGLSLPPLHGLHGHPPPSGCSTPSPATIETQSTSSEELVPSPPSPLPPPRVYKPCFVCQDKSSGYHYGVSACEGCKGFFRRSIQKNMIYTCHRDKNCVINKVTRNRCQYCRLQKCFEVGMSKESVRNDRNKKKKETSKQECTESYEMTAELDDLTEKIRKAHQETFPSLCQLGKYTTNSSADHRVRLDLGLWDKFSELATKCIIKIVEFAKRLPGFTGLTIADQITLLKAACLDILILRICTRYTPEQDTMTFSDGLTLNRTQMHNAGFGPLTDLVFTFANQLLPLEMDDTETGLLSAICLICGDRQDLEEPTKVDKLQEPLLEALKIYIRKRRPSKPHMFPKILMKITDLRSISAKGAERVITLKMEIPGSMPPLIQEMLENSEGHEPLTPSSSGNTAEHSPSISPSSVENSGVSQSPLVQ
# Experiment: In vitro binding affinity for Retinoic acid receptor RAR beta
# Details: not given
row,SMILES,Kd
1,C/C(=C\c1cc(C(=O)O)no1)c1ccc2c(c1)C(C)(C)CCC2(C)C,> 30 µM
2,CC1(C)CCC(C)(C)c2cc(-c3cc(C(=O)O)no3)ccc21,21 µM
3,C/C(=C/c1cc(C(=O)O)no1)c1ccc2c(c1)C(C)(C)CCC2(C)C,> 30 µM

# Molecular target: T5, Retinoic acid receptor alpha (Homo sapiens, UniProt P10276)
# T5 sequence (P10276 whole entry): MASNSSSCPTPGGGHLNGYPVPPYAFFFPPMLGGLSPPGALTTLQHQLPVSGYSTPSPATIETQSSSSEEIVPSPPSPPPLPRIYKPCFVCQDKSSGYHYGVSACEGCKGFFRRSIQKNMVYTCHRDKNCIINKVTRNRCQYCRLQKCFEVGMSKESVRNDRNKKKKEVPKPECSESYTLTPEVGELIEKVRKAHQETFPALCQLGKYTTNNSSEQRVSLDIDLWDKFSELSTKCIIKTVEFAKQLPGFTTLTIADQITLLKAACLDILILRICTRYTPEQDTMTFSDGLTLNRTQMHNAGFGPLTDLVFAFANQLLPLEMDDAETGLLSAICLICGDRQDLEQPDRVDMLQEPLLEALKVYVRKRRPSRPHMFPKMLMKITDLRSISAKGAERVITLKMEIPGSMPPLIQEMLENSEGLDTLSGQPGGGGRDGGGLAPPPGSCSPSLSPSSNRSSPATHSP
# Experiment: In vitro binding affinity for Retinoic acid receptor RAR alpha
# Details: not given
row,SMILES,Kd
1,Cc1cc2c(cc1-c1cc(C(=O)O)no1)C(C)(C)CCC2(C)C,9 µM
2,C/C(=C\c1cc(C(=O)O)no1)c1ccc2c(c1)C(C)(C)CCC2(C)C,1 µM
3,CC1(C)CCC(C)(C)c2cc(-c3cc(C(=O)O)no3)ccc21,28 µM
4,C/C(=C/c1cc(C(=O)O)no1)c1ccc2c(c1)C(C)(C)CCC2(C)C,6 µM

# Molecular target: T6, Retinoic acid receptor alpha (Homo sapiens) (UniProt P10276)
# T6 sequence (whole entry): T5 sequence (P10276 whole entry)
# Experiment: Transcriptional activation of Retinoic acid receptor RAR alpha; NA is Not Active
# Type: functional
# Details: not given
row,SMILES,Transcriptional activation
1,Cc1cc2c(cc1-c1cc(C(=O)O)no1)C(C)(C)CCC2(C)C,inactive
2,C/C(=C\c1cc(C(=O)O)no1)c1ccc2c(c1)C(C)(C)CCC2(C)C,inactive
3,CC1(C)CCC(C)(C)c2cc(-c3cc(C(=O)O)no3)ccc21,inactive
4,C/C(=C/c1cc(C(=O)O)no1)c1ccc2c(c1)C(C)(C)CCC2(C)C,inactive

# Molecular target: T4, Retinoic acid receptor beta
# Experiment: Transcriptional activation of Retinoic acid receptor RAR beta
# Type: functional
# Details: not given
row,SMILES,EC50
1,Cc1cc2c(cc1-c1cc(C(=O)O)no1)C(C)(C)CCC2(C)C,> 1 µM
2,C/C(=C\c1cc(C(=O)O)no1)c1ccc2c(c1)C(C)(C)CCC2(C)C,> 1 µM
3,CC1(C)CCC(C)(C)c2cc(-c3cc(C(=O)O)no3)ccc21,> 1 µM
4,C/C(=C/c1cc(C(=O)O)no1)c1ccc2c(c1)C(C)(C)CCC2(C)C,> 1 µM

# Molecular target: T7, Retinoic acid receptor RXR-beta (Homo sapiens) (UniProt P28702)
# T7 sequence (whole entry): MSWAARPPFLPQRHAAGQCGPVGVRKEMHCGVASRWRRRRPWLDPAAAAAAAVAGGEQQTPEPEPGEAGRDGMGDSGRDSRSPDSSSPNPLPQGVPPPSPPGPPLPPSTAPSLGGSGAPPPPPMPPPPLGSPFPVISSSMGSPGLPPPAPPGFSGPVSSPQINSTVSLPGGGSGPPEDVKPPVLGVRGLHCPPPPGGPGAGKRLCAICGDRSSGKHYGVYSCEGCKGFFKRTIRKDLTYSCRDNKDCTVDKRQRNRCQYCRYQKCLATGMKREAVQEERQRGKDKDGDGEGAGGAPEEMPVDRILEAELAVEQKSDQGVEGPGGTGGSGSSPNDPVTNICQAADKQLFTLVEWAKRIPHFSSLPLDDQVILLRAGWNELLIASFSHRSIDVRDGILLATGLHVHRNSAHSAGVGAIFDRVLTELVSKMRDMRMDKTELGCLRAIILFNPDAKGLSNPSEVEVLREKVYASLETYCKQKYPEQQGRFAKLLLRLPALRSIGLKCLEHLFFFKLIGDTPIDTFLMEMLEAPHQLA
# Experiment: Transcriptional activation of Retinoid X receptor RXR beta; NA is Not Active
# Type: functional
# Details: not given
row,SMILES,Transcriptional activation
1,Cc1cc2c(cc1-c1cc(C(=O)O)no1)C(C)(C)CCC2(C)C,inactive
2,C/C(=C\c1cc(C(=O)O)no1)c1ccc2c(c1)C(C)(C)CCC2(C)C,inactive
3,CC1(C)CCC(C)(C)c2cc(-c3cc(C(=O)O)no3)ccc21,inactive
4,C/C(=C/c1cc(C(=O)O)no1)c1ccc2c(c1)C(C)(C)CCC2(C)C,inactive
